Reference: ChEMBL document CHEMBL1126604, “Synthesis and antiviral activity of 5-thien-2-yl-2'-deoxyuridine analogues” (1993)
Converted amounts (≈) assume the structure as drawn.

Tests used:
Type in all cases: functional
Human alphaherpesvirus 3 [1] = assay: Minimum inhibitory concentration required to reduce Varicella-Zoster virus (VZV (Oka)) virus-induced cytopathicity by 50%
Human alphaherpesvirus 3 [2] = assay: Minimum inhibitory concentration required to reduce TK-VZV (YS/R) virus-induced cytopathicity by 50%
Human alphaherpesvirus 1 [3] = assay: Minimum inhibitory concentration required to reduce thymidine kinase deficient-HSV-1 (VMW 1837) virus-induced cytopathicity by 50%
Cell line [4] = assay: (§1) Minimum inhibitory concentration required to reduce virus-induced cell growth by 50%; conditions: Homo sapiens
Outline: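 Cytotoxicity was measured as inhibition of cell growth in E6SM or HEL cells seeded in 96-well plates.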

Human alphaherpesvirus 1 [5] = assay: Minimum inhibitory concentration required to reduce herpes simplex virus-1 (HSV-1 (KOS)) virus-induced cytopathicity by 50%
Human alphaherpesvirus 1 [6] = assay: Minimum inhibitory concentration required to reduce thymidine kinase deficient-HSV-1 (B2006) virus-induced cytopathicity by 50%
Human alphaherpesvirus 2 [7] = assay: Minimum inhibitory concentration required to reduce herpes simplex virus-2 (HSV-2 (G)) virus-induced cytopathicity by 50%
Human alphaherpesvirus 2 [8] = assay: Minimum inhibitory concentration required to reduce herpes simplex virus-2 (HSV-2 (196)) virus-induced cytopathicity by 50%
Vaccinia virus = assay: Minimum inhibitory concentration required to reduce vaccinia virus (VV) virus-induced cytopathicity by 50%; conditions: Orthopoxvirus vaccinia
[9] = test system: Vesicular stomatitis virus; assay: Minimum inhibitory concentration required to reduce VSV virus-induced cytopathicity by 50%
Human alphaherpesvirus 1 [10] = assay: Minimum inhibitory concentration required to reduce herpes simplex virus-1 (HSV-1 (McIntyre)) virus-induced cytopathicity by 50%
Human alphaherpesvirus 1 [11] = assay: Minimum inhibitory concentration required to reduce herpes simplex virus-1 (HSV-1 (F)) virus-induced cytopathicity by 50%
Human alphaherpesvirus 2 [12] = assay: Minimum inhibitory concentration required to reduce herpes simplex virus-2 (HSV-2 (Lyons)) virus-induced cytopathicity by 50%
Cell line [13] = assay: Minimum concentration required to cause a microscopically detectable alteration of human cells morphology
Outline: (§2)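 Cytotoxicity read as the minimum concentration causing a microscopically detectable alteration of normal cell morphology. Cells were human embryonic skin-muscle (E6SM) or human embryonic lung (HEL), seeded in 96-well plates.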

Human alphaherpesvirus 3 [14] = assay: Minimum inhibitory concentration required to reduce TK-VZV (07-1) virus-induced cytopathicity by 50%
Cytomegalovirus [15] = assay: Minimum inhibitory concentration required to reduce cytomegalo virus (CMV (AD-169)) virus-induced cytopathicity by 50%; conditions: Human betaherpesvirus 5
Cytomegalovirus [16] = assay: Minimum inhibitory concentration required to reduce cytomegalo virus (CMV (Davis)) virus-induced cytopathicity by 50%; conditions: Human betaherpesvirus 5
Cell line [17] = assay: Minimum concentration required to cause a microscopically detectable alteration of cell morphology; conditions: Homo sapiens; outline: as §2
[18] = as §1; conditions: Homo sapiens

| Compound | MIC (Human alphaherpesvirus 3 [1]) | MIC (Human alphaherpesvirus 3 [2]) | MIC (Human alphaherpesvirus 1 [3]) | MIC (Cell line [4]) | MIC (Human alphaherpesvirus 1 [5]) | MIC (Human alphaherpesvirus 1 [6]) | MIC (Human alphaherpesvirus 2 [7]) | MIC (Human alphaherpesvirus 2 [8]) | MIC (Vaccinia virus) | MIC [9] | MIC (Human alphaherpesvirus 1 [10]) | MIC (Human alphaherpesvirus 1 [11]) | MIC (Human alphaherpesvirus 2 [12]) | MIC (Cell line [13]) | MIC (Human alphaherpesvirus 3 [14]) | MIC (Cytomegalovirus [15]) | MIC (Cytomegalovirus [16]) | MIC (Cell line [17]) | MIC [18] |
| --- | --- | --- | --- | --- | --- | --- | --- | --- | --- | --- | --- | --- | --- | --- | --- | --- | --- | --- | --- |
| O=c1[nH]c(=O)n([C@H]2C[C@H](O)[C@@H](CO)O2)cc1-c1ccno1 | 0.48 µg/mL (≈ 1.63 µM) | 10 µg/mL (≈ 33.9 µM) | > 400 µg/mL | > 50 µg/mL | 20 µg/mL (≈ 67.7 µM) | 300 µg/mL (≈ 1020 µM) | 300 µg/mL (≈ 1020 µM) | 300 µg/mL (≈ 1020 µM) | > 400 µg/mL | > 400 µg/mL | 2 µg/mL (≈ 6.77 µM) | 20 µg/mL (≈ 67.7 µM) | > 400 µg/mL | 20 µg/mL (≈ 67.7 µM) | – | – | – | – | – |
| C=Cc1ccc(-c2cn([C@H]3C[C@H](O)[C@@H](CO)O3)c(=O)[nH]c2=O)s1 | 7 µg/mL (≈ 20.8 µM) | 10 µg/mL (≈ 29.7 µM) | > 200 µg/mL | – | 1 µg/mL (≈ 2.97 µM) | > 200 µg/mL | > 200 µg/mL | – | 70 µg/mL (≈ 208 µM) | > 200 µg/mL | – | – | – | – | 7 µg/mL (≈ 20.8 µM) | > 1 µg/mL | > 1 µg/mL | 400 µg/mL (≈ 1190 µM) | 3.5 µg/mL (≈ 10.4 µM) |
| Cc1ccc(-c2cn([C@H]3C[C@H](O)[C@@H](CO)O3)c(=O)[nH]c2=O)s1 | 0.08 µg/mL (≈ 0.247 µM) | > 40 µg/mL | 150 µg/mL (≈ 462 µM) | – | 0.2 µg/mL (≈ 0.617 µM) | 400 µg/mL (≈ 1230 µM) | 50 µg/mL (≈ 154 µM) | 150 µg/mL (≈ 462 µM) | > 200 µg/mL | > 400 µg/mL | 0.7 µg/mL (≈ 2.16 µM) | 0.2 µg/mL (≈ 0.617 µM) | 20 µg/mL (≈ 61.7 µM) | – | > 40 µg/mL | > 40 µg/mL | > 40 µg/mL | > 200 µg/mL | > 50 µg/mL |
| O=c1[nH]c(=O)n(C2O[C@H](CO)[C@@H](O)[C@@H]2O)cc1-c1ccc(Cl)s1 (some centres undefined) | 0.08 µg/mL (≈ 0.222 µM) | 37 µg/mL (≈ 103 µM) | > 400 µg/mL | – | 0.15 µg/mL (≈ 0.416 µM) | > 400 µg/mL | 300 µg/mL (≈ 832 µM) | 150 µg/mL (≈ 416 µM) | > 150 µg/mL | > 400 µg/mL | 0.015 µg/mL (≈ 0.0416 µM) | 0.05 µg/mL (≈ 0.139 µM) | 150 µg/mL (≈ 416 µM) | – | 60 µg/mL (≈ 166 µM) | 30 µg/mL (≈ 83.2 µM) | 70 µg/mL (≈ 194 µM) | > 400 µg/mL | > 50 µg/mL |
| O=c1[nH]c(=O)n([C@H]2C[C@H](O)[C@@H](CO)O2)cc1-c1ccc([N+](=O)[O-])s1 | 7 µg/mL (≈ 19.7 µM) | > 40 µg/mL | 150 µg/mL (≈ 422 µM) | > 50 µg/mL | 2 µg/mL (≈ 5.63 µM) | > 200 µg/mL | 150 µg/mL (≈ 422 µM) | – | 150 µg/mL (≈ 422 µM) | > 200 µg/mL | – | – | – | > 200 µg/mL | 40 µg/mL (≈ 113 µM) | > 40 µg/mL | > 40 µg/mL | – | – |
| O=c1[nH]c(=O)n([C@H]2C[C@H](O)[C@@H](CO)O2)cc1-c1ccsc1 | 1.5 µg/mL (≈ 4.83 µM) | 20 µg/mL (≈ 64.4 µM) | > 100 µg/mL | – | 0.3 µg/mL (≈ 0.967 µM) | 150 µg/mL (≈ 483 µM) | 70 µg/mL (≈ 226 µM) | 100 µg/mL (≈ 322 µM) | > 40 µg/mL | > 100 µg/mL | 0.04 µg/mL (≈ 0.129 µM) | 0.6 µg/mL (≈ 1.93 µM) | 70 µg/mL (≈ 226 µM) | – | 35 µg/mL (≈ 113 µM) | > 40 µg/mL | > 40 µg/mL | > 100 µg/mL | > 50 µg/mL |
| O=c1[nH]c(=O)n([C@H]2C[C@H](O)[C@@H](CO)O2)cc1-c1ccc(I)s1 | 0.07 µg/mL (≈ 0.16 µM) | 40 µg/mL (≈ 91.7 µM) | > 40 µg/mL | – | 0.04 µg/mL (≈ 0.0917 µM) | > 40 µg/mL | > 40 µg/mL | – | > 40 µg/mL | > 40 µg/mL | – | – | – | – | 10 µg/mL (≈ 22.9 µM) | > 40 µg/mL | > 40 µg/mL | 100 µg/mL (≈ 229 µM) | > 50 µg/mL |
